This is an account of results in ChEMBL document CHEMBL4350999, “Enhanced tumor retention of NTSR1-targeted agents by employing a hydrophilic cysteine cathepsin inhibitor” (Eur J Med Chem, 2019).

The target in series [1] is T1, Neurotensin receptor type 1 (Homo sapiens, UniProt P30989). As to the kind of experiment: Substrate activity at neurotensin receptor in human HT-29 cells assessed as reduction in drug uptake in presence of NTRS1 peptide N1 using Eu labelled compound measured at 2 hrs by lysotracker green staining based confocal microscopic analysis. The series is classed as cell-based. Details: scale not given: the % may be the effect or the level left. In outline:
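HT-29 cells (1.25 × 10^5/well) were given natEu-labeled conjugate (5 μM) with or without NTSR1 peptide N1 (20 μM) for 2 h at 37 °C. LysoTracker Green (100 nM) was added for 1 h. Cells were PBS washed, formaldehyde fixed and imaged by confocal microscopy (ex 405 and 488 nm). Mean pixel intensity was normalized to cell count.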

For series [2], the target named is Cathepsin B (Homo sapiens, UniProt P07858). As to the kind of experiment: Inhibition of human liver cathepsin B assessed as second order rate constant using Z-Arg-Arg-AMC as substrate measured every 5 mins for 1 hr by fluorescence assay. In outline: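 Human liver cathepsin B, 2 nM final, in 0.1 M phosphate pH 5.8 (1 mM EDTA, 2.7 mM DTT, 0.03% Brij35). Enzyme mixed with conjugate (1–500 nM final), then Z-Arg-Arg-AMC added (800 μM final); 37 °C. […] Biological triplicate.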

The target in series [3] is T1, Neurotensin receptor type 1. As to the kind of experiment: Displacement of [177Lu] DOTA-beta-ala-[N-alpha-Me8, Dmt11, Tle12] NT6-13 from neurotensin receptor in human HT-29 cells incubated for 45 mins by gamma counter analysis. In kind it is cell-based. In outline: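 HT-29 cells (~1 × 10^6) in McCoy's 5A with HEPES and 2 mg/mL BSA, pH 7.4. Incubated 45 min at 37 °C with 177Lu-N1 (100,000 cpm) plus conjugate at 5 nM–1 μM. Cells washed, bound activity gamma-counted, IC50 obtained by nonlinear regression; biological triplicate.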

Series [4] in a line: Drug uptake in human HT-29 cells measured after 240 mins using 177Lu labelled compound by gamma counter method relative to control. The series is classed as ADME, cell-based. The conditions noted are these: ht-29, 4 h. In outline:
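HT-29 cells (~1 × 10^6 in 1 mL medium) were incubated with 177Lu-conjugate (100,000 cpm) at 37 °C and sampled at 15–240 min. After medium washes, surface-bound activity was stripped with pH 2.8 glycine-HCl/NaCl buffer, and the internalized fraction was taken from the 1% SDS lysate. Fractions were gamma-counted as % of total added activity; mean ± SD, n = 3.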

A short description of series [5]: Drug localization in endolysosomal vesicles of human HT-29 cells measured at 2 hrs using Eu labelled compound by lysotracker green staining based confocal microscopic analysis. In kind it is ADME, subcellular. The conditions noted are these: ht-29, 2 h. In outline:
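HT-29 cells (1.25 × 10^5/well) incubated 2 h at 37 °C with natEu conjugate (5 μM), with or without N1 (20 μM). Lysotracker Green (100 nM) added for 1 h; cells washed, formaldehyde-fixed and imaged confocally at 405/488 nm excitation. Mean pixel intensity normalized to cell count.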

Series [6] can be described thus: Drug retention in tumor of mouse xenografted with human HT-29 cells assessed as conjugate adduct formation at 29.6 MBq measured after 72 hrs using 177Lu labelled compound by SDS-PAGE analysis. In kind it is ADME, tissue-based, Neoplasm. The conditions noted are these: in vivo. In outline: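 HT-29 xenograft mice given 800 μCi (29.6 MBq) 177Lu conjugate i.v. and killed at 72 h. Tumor, liver and kidney homogenized in RIPA with protease inhibitor and supernatants run on SDS-PAGE autoradiography. Other supernatant aliquots filtered through 10 kDa MWCO devices to give the % macromolecule-associated radioactivity; n = 3.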

A short description of series [7]: Ratio of drug uptake in SCID mouse xenograted with human HT-29 cells assessed as tumour retention to drug uptake in lung of SCID mouse xenografted with human HT-29 cells measured after 4 hrs using 177Lu labelled compound. In kind it is ADME, tissue-based, Tumor/Lung. In outline:
(§1)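 Female SCID mice (5 weeks old) received s.c. flank HT-29 cells (5 × 10^6 in Matrigel). At ~80 mm3, two weeks later, mice were randomized and given 10 μCi (0.37 MBq) of purified 177Lu conjugate i.v. by tail vein. Mice were killed at 4, 24 or 72 h. Tissues were weighed and gamma counted as %ID/g, mean ± SD, n = 5. Tumor-to-tissue ratios were calculated.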
(In general: A xenograft is tissue or cells of one species grown in another, often human tumour cells in immunodeficient mice.)

The nature of series [8]: Ratio of drug uptake in SCID mouse xenograted with human HT-29 cells assessed as tumour retention to drug uptake in liver of SCID mouse xenografted with human HT-29 cells measured after 4 hrs using 177Lu labelled compound. The series is classed as ADME, tissue-based, Tumor/Liver. In outline:
as §1

The nature of series [9]: Ratio of drug uptake in SCID mouse xenograted with human HT-29 cells assessed as tumour retention to drug uptake in small intestine of SCID mouse xenografted with human HT-29 cells measured after 4 hrs using 177Lu labelled compound. The series is classed as ADME, tissue-based, Tumor/Small intestine. In outline:
as §1

Series [10] in a line: Ratio of drug uptake in SCID mouse xenograted with human HT-29 cells assessed as tumour retention to drug uptake in large intestine of SCID mouse xenografted with human HT-29 cells measured after 4 hrs using 177Lu labelled compound. In kind it is ADME, tissue-based, Tumor/Large intestine. In outline: as §1
Series [11] is described as follows: Ratio of drug uptake in SCID mouse xenograted with human HT-29 cells assessed as tumour retention to drug uptake in kidney of SCID mouse xenografted with human HT-29 cells measured after 4 hrs using 177Lu labelled compound. The series is classed as ADME, tissue-based, Tumor/Kidney. In outline:
as §1

Series [12] can be described thus: Ratio of drug uptake in SCID mouse xenograted with human HT-29 cells assessed as tumour retention to drug uptake in muscle of SCID mouse xenografted with human HT-29 cells measured after 4 hrs using 177Lu labelled compound. In kind it is ADME, tissue-based, Tumor/Muscle. In outline: as §1
Series [13] in a line: Ratio of drug uptake in SCID mouse xenograted with human HT-29 cells assessed as tumour retention to drug uptake in blood of SCID mouse xenografted with human HT-29 cells measured after 24 hrs using 177Lu labelled compound. In kind it is ADME, tissue-based, Tumor/Blood. In outline: as §1
Series [14] is described as follows: Ratio of drug uptake in SCID mouse xenograted with human HT-29 cells assessed as tumour retention to drug uptake in liver of SCID mouse xenografted with human HT-29 cells measured after 24 hrs using 177Lu labelled compound. In kind it is ADME, tissue-based, Tumor/Liver. In outline: as §1
Series [15] in a line: Ratio of drug uptake in SCID mouse xenograted with human HT-29 cells assessed as tumour retention to drug uptake in pancreas of SCID mouse xenografted with human HT-29 cells measured after 24 hrs using 177Lu labelled compound. In kind it is ADME, tissue-based, Tumor/Pancreas. In outline: as §1
Series [16] in a line: Ratio of drug uptake in SCID mouse xenograted with human HT-29 cells assessed as tumour retention to drug uptake in large intestine of SCID mouse xenografted with human HT-29 cells measured after 24 hrs using 177Lu labelled compound. In kind it is ADME, tissue-based, Tumor/Large intestine. In outline:
as §1

Series [17] in a line: Ratio of drug uptake in SCID mouse xenograted with human HT-29 cells assessed as tumour retention to drug uptake in pancreas of SCID mouse xenografted with human HT-29 cells measured after 72 hrs using 177Lu labelled compound. In kind it is ADME, tissue-based, Tumor/Pancreas. In outline: as §1
Series [18] is described as follows: Ratio of drug uptake in SCID mouse xenograted with human HT-29 cells assessed as tumour retention to drug uptake in spleen of SCID mouse xenografted with human HT-29 cells measured after 72 hrs using 177Lu labelled compound. In kind it is ADME, tissue-based, Tumor/Spleen. In outline: as §1
Series [19] can be described thus: Ratio of drug uptake in SCID mouse xenograted with human HT-29 cells assessed as tumour retention to drug uptake in small intestine of SCID mouse xenografted with human HT-29 cells measured after 72 hrs using 177Lu labelled compound. In kind it is ADME, tissue-based, Tumor/Small intestine. In outline:
as §1

Each structure is given as a SMILES string. Activity calls are given as the source filed them. The rule behind the calls is not given here.

T1 sequence (P30989 whole entry): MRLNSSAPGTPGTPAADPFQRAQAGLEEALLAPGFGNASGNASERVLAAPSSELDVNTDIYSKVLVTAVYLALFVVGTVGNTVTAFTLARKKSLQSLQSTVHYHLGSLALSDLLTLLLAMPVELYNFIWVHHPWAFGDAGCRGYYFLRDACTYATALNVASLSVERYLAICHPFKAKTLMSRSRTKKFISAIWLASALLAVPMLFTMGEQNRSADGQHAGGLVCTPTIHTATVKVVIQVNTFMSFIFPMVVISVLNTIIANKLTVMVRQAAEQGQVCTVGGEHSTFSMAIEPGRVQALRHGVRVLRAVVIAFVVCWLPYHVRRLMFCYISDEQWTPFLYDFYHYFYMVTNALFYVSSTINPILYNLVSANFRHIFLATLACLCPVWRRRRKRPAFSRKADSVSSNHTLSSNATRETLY

Consider `Cc1cc(O)cc(C)c1C[C@H](NC(=O)[C@@H]1CCCN1C(=O)[C@H](CCCNC(=N)N)NC(=O)[C@H](CCCNC(=N)N)N(C)C(=O)[C@@H]1CCCN1C(=O)[C@H](CCCCN)NC(=O)[C@@H](CO)NC(=O)[C@@H](CO)NC(=O)[C@@H](CO)NC(=O)[C@H](Cc1cn(CCNC(=O)[C@H](CCCNC(=N)N)NC(=O)[C@H](CC(C)C)NC(=O)CCC(=O)O)nn1)NC(=O)CN1CCN(CC(=O)O)CCN(CC(=O)O)CCN(CC(=O)O)CC1)C(=O)N[C@H](C(=O)N[C@@H](CC(C)C)C(=O)O)C(C)(C)C`, for which, in [1], the Activity was determined as 65%. Besides, the inhibition entry in [2] is “inactive”. Besides, the IC50 (in general, the concentration that inhibits the measured activity by half) in series [3] came out at 63 nM. Besides, the Drug uptake in series [4] was 6%; in series [5], “Active”; in series [6], “Not Active”.
For the molecule `Cc1cc(O)cc(C)c1C[C@H](NC(=O)[C@@H]1CCCN1C(=O)[C@H](CCCNC(=N)N)NC(=O)[C@H](CCCNC(=N)N)N(C)C(=O)[C@@H]1CCCN1C(=O)[C@H](CCCCN)NC(=O)[C@@H](CO)NC(=O)[C@@H](CO)NC(=O)[C@@H](CO)NC(=O)[C@H](Cc1cn(CCNC(=O)[C@H](CCCNC(=N)N)NC(=O)[C@H](CC(C)C)NC(=O)C2OC2C(=O)O)nn1)NC(=O)CN1CCN(CC(=O)O)CCN(CC(=O)O)CCN(CC(=O)O)CC1)C(=O)N[C@H](C(=O)N[C@@H](CC(C)C)C(=O)O)C(C)(C)C` (stereo partly drawn), the Activity in series [1] worked out at 63.7%. Moreover, the K in series [2] was found to be 67000 M⁻¹ s⁻¹. Further, the IC50 in series [3] is 60 nM. For the same molecule, the values for the Drug uptake in series [4], in series [5] and in series [6] were 6%, “Active” and “Active”, respectively. For the same molecule, the Ratio in series [7] stood at 12.3; in [8], 8.4; in [9], 1.85; in series [10], 5.7; in series [11], 0.1; in [12], 94. Moreover, the Ratio in series [14] stood at 8.5; in series [15], 36; in series [16], 6; in series [17] it was 30; in [18], 2.4; in series [19], 1.7. In addition, the Kp – broadly, tissue or fluid exposure divided by exposure in the circulation – at 24 h in series [13] was 422.
Turning to `Cc1cc(C)c(C(=O)OCC(=O)[C@H](CCCCNC(=O)CNC(=O)[C@@H](CO)NC(=O)[C@@H](CO)NC(=O)[C@@H](CO)NC(=O)Cn2cc(C[C@H](NC(=O)CN3CCN(CC(=O)O)CCN(CC(=O)O)CCN(CC(=O)O)CC3)C(=O)N[C@H](CO)C(=O)N[C@H](CO)C(=O)N[C@H](CO)C(=O)N[C@@H](CCCCN)C(=O)N3CCC[C@H]3C(=O)N(C)[C@@H](CCCNC(=N)N)C(=O)N[C@@H](CCCNC(=N)N)C(=O)N3CCC[C@H]3C(=O)N[C@@H](Cc3c(C)cc(O)cc3C)C(=O)N[C@H](C(=O)N[C@@H](CC(C)C)C(=O)O)C(C)(C)C)nn2)NC(=O)[C@H](Cc2ccccc2)NC(=O)OCc2ccccc2)c(C)c1`, the Ratio in series [7] was found to be 1.9; in [8], 0.2; in series [9] it was 1.3; in [10] it was 2.7; in [11], 0.13; in series [12], 15. Moreover, the Ratio was 0.5 in [14]; 17 in series [15]; 5 in [16]; 6.5 in series [17]; 0.28 in series [18]; 0.9 in series [19]. For the same molecule, the Kp at 24 h in series [13] amounted to 69.
